# Assay outcomes from PubChem.
# The list is not random: actives were taken first. Their share in the collection is about 2.5%.
# PRMT1 inh – inhibitors of human PRMT1; recombinant PRMT1, activity-based probe fluorescence polarization; inhibition, % at 2.79 µM; AID 652257; hit rate 1.3% among 370,000; Q99873;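 active = inhibition above about 21% made by adding two undisclosed values, limit read from the data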
# PAD4 inh – inhibitors of human PAD4; Q9UM07; recombinant PAD4, RCA probe fluorescence polarization; inhibition, % at 6.36 µM; hit rate 0.41% among 330,000; AID 485272;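 active = percent inhibition above a cutoff equal to the mean of all tested compounds plus 3 SD, cut at about 15% in these data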;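 also: 0% = PAD4 with RCA probe and DMSO and 100% = probe without PAD4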
# Target sequence (Q9UM07 whole entry, looked up): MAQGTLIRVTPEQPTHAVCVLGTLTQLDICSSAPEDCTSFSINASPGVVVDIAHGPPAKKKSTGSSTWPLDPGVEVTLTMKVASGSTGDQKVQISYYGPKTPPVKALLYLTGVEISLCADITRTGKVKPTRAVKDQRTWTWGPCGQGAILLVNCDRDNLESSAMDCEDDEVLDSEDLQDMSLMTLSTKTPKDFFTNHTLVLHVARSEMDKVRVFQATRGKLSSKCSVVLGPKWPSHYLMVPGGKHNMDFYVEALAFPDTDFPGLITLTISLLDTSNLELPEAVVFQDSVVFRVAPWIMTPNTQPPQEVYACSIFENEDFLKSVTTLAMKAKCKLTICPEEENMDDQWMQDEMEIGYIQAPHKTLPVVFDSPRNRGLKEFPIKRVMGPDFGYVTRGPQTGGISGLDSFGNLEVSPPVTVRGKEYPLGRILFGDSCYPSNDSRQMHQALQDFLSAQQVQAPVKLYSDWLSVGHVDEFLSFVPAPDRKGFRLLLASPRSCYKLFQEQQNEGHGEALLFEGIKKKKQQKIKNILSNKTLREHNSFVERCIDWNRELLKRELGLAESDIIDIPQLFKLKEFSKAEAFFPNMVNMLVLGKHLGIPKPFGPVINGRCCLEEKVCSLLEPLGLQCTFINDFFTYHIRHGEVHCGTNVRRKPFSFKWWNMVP
# E coli Lon inh – inhibits E. coli Lon protease; P0A9M0; purified E. coli Lon protease, fluorescence polarization; inhibition, % at 7.94 µM; hit rate 0.42% among 360,000; AID 602123; in the data active = inhibition above about 13%, passing the limit was not always enough;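 also: 0% = enzyme with probe and DMSO and 100% = no enzyme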
# GSTO1 counter – blocks human GSTO1 in RBBP9 counter-screen. inhibition, % at 5.96 µM. hit rate 1.1% among 300,000. P78417. AID 1974. recombinant GSTO1, activity-based probe fluorescence polarization;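 active = inhibition above the campaign mean inhibition plus 3 SD, cut at about 35% in these data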;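 also: 0% = GSTO1-1 with DMSO and 100% = wells lacking GSTO1-1 enzyme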
# TDP2 inh – TDP2 (human) inhibition, absorbance primary screen; O95551; AID 720702; recombinant TDP2, T5PNP hydrolysis, p-nitrophenol absorbance 415 nm; hit rate 0.34% among 370,000; inhibition, % at 12.8 µM;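 active = inhibition above the mean of all tested compounds plus 3 SD, set per campaign, cut at about 25% in these data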;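 also: 0% = DMSO with enzyme and 100% = buffer with substrate but no TDP2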
#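 Test system: human TDP2 enzyme; Input: 120 nM TDP2 per well; Buffer or medium: Mg2+-containing Tris-HCl buffer, pH 7.5; Reagent: 5 mM T5PNP; Dosing: 12.8 µM single point, 1% DMSO; Incubation: reaction 2 h, 37 °C; Detection: p-Nitrophenol epi absorbance; Read-out: % inhibition relative to enzyme-containing and enzyme-free wells; Replicates: single well per compound.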
# E coli Lon conf – E. coli Lon inhibition confirmation. hit rate 31% among 1,400. inhibition, % at 7.94 µM. shares compounds with E coli Lon inh. AID 602230. purified E. coli Lon, fluorescence polarization; in the data active = inhibition above about 16%;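 also: 0% = enzyme with probe and DMSO and 100% = no enzyme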
# Numbers without * were called inactive; . = not tested or not shown; + = active, no number.
SMILES,PRMT1 inh,PAD4 inh,E coli Lon inh,GSTO1 counter,TDP2 inh,E coli Lon conf
COc1ccc(C(c2ccc(OC)cc2)N2CCN(C(=O)c3noc(C)c3[N+](=O)[O-])CC2)cc1,-1,.,.,.,-1,.
N#Cc1ccc(S(=O)(=O)NC2CC2)cc1,2,3,20*,8,13,42*
Cc1ccc(N2C(=O)CC(Sc3nccc(C)n3)C2=O)cc1 (centres undefined),4,-4,-12,6,-7,.
O=C(CSc1nc2ccccc2nc1N1CCCCC1)N1CCN(S(=O)(=O)c2cc(Cl)ccc2Cl)CC1,1,.,.,.,0,.
CN(C)c1ccc(Cl)cc1N,0,3,10,11,1,.
O=C(c1ccc(Br)o1)N1CCN(C23CC4CC(CC(C4)C2)C3)CC1,2,4,29*,1,-6,-2
CCN(CC)S(=O)(=O)c1cc(NC(=O)[C@@H](NC(N)=O)C(C)C)ccc1C,-1,-5,17*,4,-8,-3
Cc1c(Cl)cccc1NC(=O)CCN1CCC(C(N)=O)CC1,12,0,2,4,-22,.
Cc1cc(C)c2nc(N(CCN(C)C)C(=O)c3ccc4ccccc4c3)sc2c1,2,-4,20*,10,-2,-4
O=C(CCC1CCCC1)NC1CCCCC1,-1,-6,15*,0,0,-1
O=C(CC1C=CCC1)Nc1ccccc1 (centres undefined),1,.,50*,.,8,-1
CCC(C(=O)NC1CCCC1)N(Cc1ccco1)C(=O)CNS(=O)(=O)c1ccccc1 (centres undefined),-2,-5,17*,-5,-6,8
O=S(=O)([N-]c1nc2ccccc2nc1-[n+]1ccc(-c2ccncc2)cc1)c1ccccc1,22*,1,47*,2,-2,131*
O=S1(=O)c2ccc(N3CCSCC3)cc2Oc2ccccc2CN1Cc1cn(Cc2ccc(C(F)(F)F)cc2)nn1,0,.,.,.,-5,.
CCC/C(=N/NC(=O)c1nnn(-c2nonc2N)c1CN1CCCCC1)c1ccccc1,-4,0,13*,8,3,-15
Cn1c(N2CCN(C(c3ccccc3)c3ccccc3)CC2)nc2c1c(=O)[nH]c(=O)n2C,-4,-3,24*,-3,0,16*
Cc1ccc2c(c1)c(C)c(C)n2CC(O)Cn1nc(C)c(Br)c1C (centres undefined),-1,-2,15*,-1,0,23*
F[B-](F)(F)c1cc2ccccc2s1,2,.,31*,.,8,44*
O=S(=O)(c1ccccc1C(F)(F)F)N1CCN(CC(O)COc2ccccc2F)CC1 (centres undefined),-2,.,-1,.,7,.
O=C(NCCc1ccccc1)OCc1cn(Cc2ccccc2C(F)(F)F)nn1,0,.,.,.,-3,.
Cc1[nH]c(C)c(S(=O)(=O)N(Cc2ccccc2)C(C)(C)C)c1C(=O)N1CCCC1,2,0,-3,-3,10,.
CNC(=S)NN=C(C)CCCC(C)=NNC(=S)NC,0,.,9,.,-14,.
COc1cc(OC)c(-c2c3cc(O)c(=O)cc-3oc3cc(O)c(O)cc23)cc1OC,24*,-121,20*,-181,-5,-54
CN(C)C1(CNC(=S)Nc2ccccc2C(F)(F)F)CCCCC1,4,-1,4,0,3,.
COc1cc(C(=O)OCc2csc(CC(=O)Nc3cc(C)ccc3C)n2)ccc1OC(F)F,1,.,3,.,-8,.
CN(C)CCNc1oc(COc2cccc(Cl)c2)nc1C#N,5,5,20*,1,0,-16
CCN1CCCCC(NC(=O)c2cccc(C(F)(F)F)c2)C1=O (centres undefined),3,.,.,.,3,.
CNc1c2cccc(C)c2nc2c(C(=O)NCCN(C)C)cccc12,4,.,178*,.,-2,195*
Cc1c2ccccc2nc2c(F)c(N(C)C)c(F)c(F)c12,9,2,117*,10,11,+
Cc1cc(C)n2nc(C)c(-c3ccccc3)c2n1,-1,-1,22*,-3,2,-14
